Read-outs that look alike come from different tables or passages of the source.
Columns and labels:
[1] = type: in vivo, human (healthy Chinese volunteers); details: for Cmax: plasma
In short: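 Open-label, randomized, parallel-group study. Thirty healthy volunteers (5 men, 5 women per group) took single oral doses of 500, 1000 or 1500 mg glucosamine sulfate, as dispersible tablets, with 250 mL water after an overnight fast. The 500 mg group continued at 500 mg t.i.d. for 7 days, with troughs on days 4–7. Heparinized plasma was taken from 0 to 24 h. Cmax came from the observed curves, other parameters from non-compartmental analysis, and group differences from ANOVA.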

[2] = type: in vivo, human (healthy Chinese volunteers); details: n=10; for Urine excretion (% of dose): single oral dose 1000 mg, mean±SD
[3] = type: in vitro ADME, human; details: for Stability, Accuracy (% of nominal conc.): plasma
In short: (§1)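 Glucosamine was spiked into blank human matrix at low and high QC levels: plasma 0.020 and 1.66 μg/mL, urine 2.21 and 42.7 μg/mL, n=2. Freeze-thaw used 24 h at −20 °C, thawing at room temperature and 12 h refreezing, up to three cycles. Short-term storage was 8 h at room temperature and long-term storage up to 60 days at −20 °C. Samples were compared with fresh references and accuracy given as found versus nominal.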

[4] = type: in vitro ADME, human; details: urine
In short: as §1

[5] = cited from earlier work
[6] = before administration, Chinese volunteers, n=30
[7] = multiple doses 500 mg t.i.d., 7th day, mean±SD, n=10
[8] = single oral dose 500 mg, mean±SD, n=10
[9] = single oral dose 1000 mg, mean±SD, n=10
[10] = single oral dose 1500 mg, mean±SD, n=10
[11] = before administration, Chinese volunteers

With 2-amino-2-deoxy-D-glucose [glucosamine] the “accumulation after multiple doses” value ([1]; 500 mg t.i.d. for 7 consecutive days vs single dose) was “no significant accumulation effects”, the “dose linearity of absorption (dose-normalized AUC and Cmax)” value ([1]; 1500 mg vs 500 and 1000 mg dose groups, P<0.05) was “non-linear absorption at higher doses” and the “time at which peak concentration was reached” value ([1]; after oral administration, all dose groups) was “about 2 h”. The “plasma glucosamine baseline levels, mean” value [1, 6] was 16.7 ± 26.9 ng/mL, the “plasma glucosamine baseline levels, range” value [1, 6] was 0 to 120 ng/mL and the “AUC0–10” value [1, 7] was 1020 ± 240 ng·h/mL. The “AUC0–∞” value [1, 7] was 1020 ± 240 ng·h/mL, the AUCss [1, 7] was 1000 ± 240 ng·h/mL and the Css_av [1, 7] was 125 ± 31 ng/mL. For the same substance, the Css_min [1, 7] was 59 ± 56 ng/mL, the DF [1, 7] was 1.90±0.93% and the “MRT0–10” value [1, 7] was 2.70 ± 0.34 h. It also gave a Tmax [1, 7] of 1.90 ± 1.10 h, a t1/2 [1, 7] of 1.41 ± 0.76 h and a Cmax [1, 7] of 294 ± 76 ng/mL. The “time at which plasma glucosamine was eliminated to the baseline level” value ([1]; post-dosing) was “about 10 h”, the “AUC0–10” value [1, 8] was 1420 ± 200 ng·h/mL and the “AUC0–∞” value [1, 8] was 1430 ± 210 ng·h/mL. For the same substance, the “MRT0–10” value [1, 8] was 3.18 ± 0.71 h, the Tmax [1, 8] was 2.60 ± 1.39 h and the t1/2 [1, 8] was 1.17 ± 0.40 h. The “AUC0–10” value [1, 9] was 3370 ± 1020 ng·h/mL, the “AUC0–∞” value [1, 9] was 3420 ± 1010 ng·h/mL and the “MRT0–10” value [1, 9] was 3.57 ± 0.24 h. It also gave a Tmax [1, 9] of 2.70 ± 0.86 h, a t1/2 [1, 9] of 1.32 ± 0.35 h and a Cmax [1, 9] of 795 ± 280 ng/mL. For the same substance, the “AUC0–10” value [1, 10] was 4030 ± 1280 ng·h/mL, the “AUC0–∞” value [1, 10] was 4180 ± 1400 ng·h/mL and the “MRT0–10” value [1, 10] was 3.30 ± 0.61 h. It also gave a Tmax [1, 10] of 1.90 ± 0.84 h, a t1/2 [1, 10] of 1.36 ± 0.94 h and a Cmax [1, 10] of 925 ± 280 ng/mL. The “urine glucosamine levels (baseline), mean” value [2, 11] was 4.96 ± 1.74 µg/mL, the “urine glucosamine levels (baseline), range” value [2, 11] was 2.79 to 8.07 µg/mL and the “Urine excretion (% of dose)” value ([2]; 0–3 h after dosing) was 0.434±0.300%. The “Urine excretion (% of dose)” value ([2]; 0–6 h after dosing) was 1.39±1.45%, the “Urine excretion (% of dose)” value ([2]; 0–10 h after dosing) was 1.83±1.84% and the “Urine excretion (% of dose)” value ([2]; 0–14 h after dosing) was 1.90±1.86%. For the same substance, the “Urine excretion (% of dose)” value ([2]; 0–24 h after dosing) was 1.99±1.86%, the “Stability, Accuracy (% of nominal conc.)” value ([3]; 0.020 μg/mL, Freeze-thaw (n=3)) was 100.0% and the “Stability, Accuracy (% of nominal conc.)” value ([3]; 0.020 μg/mL, Long-term after 60 d (−20 °C)) was 90.0%. For the same substance, the “Stability, Accuracy (% of nominal conc.)” value ([3]; 1.660 μg/mL, Freeze-thaw (n=3)) was 105.2%, the “Stability, Accuracy (% of nominal conc.)” value ([3]; 1.660 μg/mL, Long-term after 60 d (−20 °C)) was 106.6% and the “Stability, Accuracy (% of nominal conc.)” value ([3]; 1.660 μg/mL, Short-term after 8 h (25 °C)) was 98.4%. For the same substance, the “stability in plasma and urine under different storage conditions” value ([3]; three freeze-thaw cycles, 8 h bench-top, −20 °C up to 2 months, plasma and urine) was “stable”, the “Stability, Accuracy (% of nominal conc.)” value ([4]; 2.21 μg/mL, Freeze-thaw (n=3)) was 106.6% and the “Stability, Accuracy (% of nominal conc.)” value ([4]; 2.21 μg/mL, Long-term after 60 d (−20 °C)) was 99.2%. For the same substance, the “Stability, Accuracy (% of nominal conc.)” value ([4]; 2.21 μg/mL, Short-term after 8 h (25 °C)) was 104.2%, the “Stability, Accuracy (% of nominal conc.)” value ([4]; 42.7 μg/mL, Freeze-thaw (n=3)) was 105.3% and the “Stability, Accuracy (% of nominal conc.)” value ([4]; 42.7 μg/mL, Long-term after 60 d (−20 °C)) was 103.7%. For the same substance, the “Stability, Accuracy (% of nominal conc.)” value ([4]; 42.7 μg/mL, Short-term after 8 h (25 °C)) was 111.2%, the “plasma glucosamine baseline levels, mean value” ([5]; Caucasian volunteers) was 45.3 ng/mL and the “Endogenous level of glucosamine in human plasma” value ([5]; human plasma) was 10 to 200 ng/mL.

Source: paper PMC5760825 (Journal of Pharmaceutical Analysis, 2011)
